Consider 9 compounds from ChEMBL document CHEMBL1145165, “Syntheses and biological activities of disaccharide daunorubicins” (J Med Chem, 2005).

Assay [1] deals with SW-620. The assay can be described thus: Cytotoxicity against SW620 colon cancer cell line done for 72 h at 37 degree C with compound in MTS assay. Format: functional, cell-based, Homo sapiens. The gist of the method: (§1)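 Cells (2000–10000) seeded in RPMI-1640 for 24 h, then exponentially growing cells exposed to a range of concentrations (0.001–5 μM) for 72 h at 37 °C, 5% CO2. MTS (2 mg/mL) mixed with PMS (25 μM) added directly; after 3 h at 37 °C formazan absorbance read at 490 nm. IC50 taken from dose-response curves of percent growth versus untreated control.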
A general note: Tetrazolium assays rely on reduction of a dye to a coloured formazan, in cell work by metabolically active cells.

The test system of assay [2] is K562. The assay can be described thus: Cytotoxicity against K562 leukemia cell line done for 72 hr at 37 degree C with compound in MTS assay. The format is functional, cell-based, Homo sapiens. The essentials:
as §1

Each structure is given as a SMILES string. Counter-ions that a name gives are not always drawn.

Usually IC50 stands for the concentration that gives 50% inhibition.

For `COc1cccc2c1C(=O)c1c(O)c3c(c(O)c1C2=O)C[C@@](O)(C(C)=O)C[C@@H]3O[C@H]1C[C@H](N)[C@H](O)[C@H](C)O1` [DAUNORUBICIN HYDROCHLORIDE], the half-maximal inhibitory concentration (IC50) in assay [1] (Homo sapiens, SW-620, 72 h) is 8.6 nM; in assay [2] (Homo sapiens, K562, 72 h), 15.6 nM.
Take `COc1cccc2c1C(=O)c1c(O)c3c(c(O)c1C2=O)C[C@@](O)(C(C)=O)C[C@@H]3OC1CC(N)C(OC2CC(OC)C(O)C(C)O2)C(C)O1` (stereo in doubt; 2): the IC50 in assay [1] (sw-620) was found to be 38.9 nM; in assay [2] (k562) it was 45.8 nM.
On the same counts, the results for `COc1cccc2c1C(=O)c1c(O)c3c(c(O)c1C2=O)C[C@@](O)(C(C)=O)C[C@@H]3OC1CC(N)C(OC2CC(C)(O)C(O)C(C)O2)C(C)O1` (stereo in doubt; 3) are 21.7 nM and 44.3 nM.
For `COc1cccc2c1C(=O)c1c(O)c3c(c(O)c1C2=O)C[C@@](O)(C(C)=O)C[C@@H]3OC1CC(N)C(OC2CC(C)(OC)C(O)C(C)O2)C(C)O1` (stereo partly drawn), the half-maximal inhibitory concentration (IC50) in assay [1] (Homo sapiens, SW-620, 72 h) was 11.4 nM; in assay [2] (Homo sapiens, K562, 72 h), 21 nM.
In the case of `COc1cccc2c1C(=O)c1c(O)c3c(c(O)c1C2=O)C[C@@](O)(C(C)=O)C[C@@H]3OC1CC(N)C(OC2OC(C)C(O)C(O)C2O)C(C)O1` (stereo partly drawn), the IC50 in assay [1] (Homo sapiens, SW-620, 72 h) is above 1000 nM; in assay [2] (Homo sapiens, K562, 72 h), above 4000 nM.
For the compound `COc1cccc2c1C(=O)c1c(O)c3c(c(O)c1C2=O)C[C@@](O)(C(C)=O)C[C@@H]3OC1CC(N)C(OC2CC(C)(O)C(O)C(C)O2)C(C)O1` (stereo in doubt; 4), the IC50 in assay [1] (sw-620) was above 1000 nM; in assay [2] (k562), 1530 nM.
Take `COc1cccc2c1C(=O)c1c(O)c3c(c(O)c1C2=O)C[C@@](O)(C(C)=O)C[C@@H]3OC1CC(N)C(OC2CC(N=[N+]=[N-])C(O)C(C)O2)C(C)O1` (stereo partly drawn): the IC50 in assay [1] (Homo sapiens, SW-620, 72 h) came to 60.3 nM; in assay [2] (Homo sapiens, K562, 72 h), 31.3 nM.
Consider `COc1cccc2c1C(=O)c1c(O)c3c(c(O)c1C2=O)C[C@@](O)(C(C)=O)C[C@@H]3OC1CC(N)C(OC2CC(OC)C(O)C(C)O2)C(C)O1` (stereo in doubt; 1), for which the IC50 in assay [1] (sw-620) came out at 18.2 nM; in assay [2] (Homo sapiens, K562, 72 h) it was 39.5 nM.
Consider `COc1cccc2c1C(=O)c1c(O)c3c(c(O)c1C2=O)C[C@@](O)(C(C)=O)C[C@@H]3OC1CC(N)C(OC2CC(O)C(O)C(CO)O2)C(C)O1` (stereo partly drawn), for which the concentration for half-maximal inhibition (IC50) in assay [1] (Homo sapiens, SW-620, 72 h) was above 1000 nM; in assay [2] (Homo sapiens, K562, 72 h), 1380 nM.
